Data taken from ChEMBL document CHEMBL4316638, “Bioactive Meroterpenoids and Isocoumarins from the Mangrove-Derived Fungus Penicillium sp. TGM112” (J Nat Prod, 2019).
Values after ≈ are worked out from the molar mass of the structure shown. Active and inactive are the calls of the source. The calls are words filed in the database; no cut-off is given here.

Experiments:
Caenorhabditis elegans = test: Insecticidal activity against Caenorhabditis elegans measured at 12 […]; format: functional, organism-based
How it was run: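 L1 C. elegans (30−40 worms/well) in S medium with E. coli OP50 and chloramphenicol, exposed to compound at 40, 20, 10, 5, 1 and 0 μg/mL diluted in filter-sterilized M-9; 3 replicates per treatment. Plates sealed, kept at 24 °C for 60 h in the dark; dead larvae counted at 12, 24, 36, 48, 60. M-9 negative control, levamisole 1 mg/mL positive control.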

Staphylococcus aureus [1] = test: Antibacterial activity against Staphylococcus aureus ATCC 25923 by microplate assay; format: functional, organism-based
HeLa = test: Cytotoxicity against human HeLa cells measured after 7 days by MTT assay; format: functional, cell-based
Staphylococcus aureus [2] = test: Antibacterial activity against methicillin-resistant Staphylococcus aureus ATCC 33591 by microplate assay; format: functional, organism-based
How it was run: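 MRSA (ATCC 33591) was one strain in a panel of six pathogenic bacteria: four general and two marine Vibrio. Assayed by the microplate method, with ciprofloxacin as positive control.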

A549 = test: Cytotoxicity against human A549 cells measured after 7 days by MTT assay; format: functional, cell-based
RAW264.7 = test: Inhibition of LPS-induced nitric oxide production in mouse RAW264.7 cells preincubated for 30 mins followed by LPS-stimulation and measured after 24 hrs by Griess assay; format: functional, cell-based
How it was run: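 RAW264.7 macrophages seeded at 50 000 cells/well and grown 24 h, then exposed to compound for 30 min at 37 °C before LPS (100 ng/mL) co-incubation for 24 h. Nitrite in supernatant measured by Griess reagent (10 min mixing), absorbance 540 nm. Compounds from 10 mM DMSO stocks; final DMSO ≤0.1%. Dexamethasone positive control. Triplicate runs; IC50 calculated.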

Bacillus cereus = test: Antibacterial activity against Bacillus cereus ATCC 11778 by microplate assay; format: functional, organism-based
Vibrio parahaemolyticus = test: Antibacterial activity against Vibrio parahaemolyticus ATCC 17802 by microplate assay; format: functional, organism-based
Escherichia coli = test: Antibacterial activity against Escherichia coli ATCC 25922 by microplate assay; format: functional, organism-based
HepG2 = test: Cytotoxicity against human HepG2 cells measured after 7 days by MTT assay; format: functional, cell-based
Vibrio alginolyticus = test: Antibacterial activity against Vibrio alginolyticus ATCC 17749 by microplate assay; format: functional, organism-based; conditions: NBRC 15630 = ATCC 17749
Helicoverpa armigera = test: Insecticidal activity against Helicoverpa armigera hubner measured every other day for 8 days starting from 2 days post dosing; format: functional, organism-based
How it was run: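 Neonate H. armigera larvae fed artificial diet dosed with serial dilutions of compound (1 mg/mL in DMSO) at 200, 100, 50, 25 and 12.5 μL/well in six-well plates; three groups of three larvae, 3 replicates per treatment. Held at 25 ± 1 °C, 80% relative humidity. Dead larvae counted on days 2, 4, 6, 8. DMSO negative, azadirachtin positive, plain diet blank controls.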

| SMILES | EC50 (Caenorhabditis elegans) | Activity (Staphylococcus aureus [1]) | Activity (HeLa) | Activity (Staphylococcus aureus [2]) | Activity (A549) | inhibition (RAW264.7) | Activity (Bacillus cereus) | Activity (Vibrio parahaemolyticus) | Activity (Escherichia coli) | Activity (HepG2) | Activity (Vibrio alginolyticus) | IC50 (Helicoverpa armigera) |
| --- | --- | --- | --- | --- | --- | --- | --- | --- | --- | --- | --- | --- |
| c1ccc([C@H]2CN3CCSC3=N2)cc1 [LEVAMISOLE] | 4.8 mg/L (≈ 23.5 µM) |  |  |  |  |  |  |  |  |  |  |  |
| COc1c(O)ccc2c1C(=O)O[C@H](CCC[C@@H](C)O)C2 |  | inactive | inactive | inactive | inactive | inactive | inactive | inactive | inactive | inactive | inactive |  |
| COC(=O)CC[C@@H]1Cc2ccc(O)c(OC)c2C(=O)O1 |  | inactive | inactive | inactive | inactive | inactive | inactive | inactive | inactive | inactive | inactive | 200 mg/L (≈ 714 µM) |
| COc1ccc2c(c1O)C(=O)O[C@H](CCCO)C2 |  | inactive | inactive | inactive | inactive | inactive | inactive | inactive | inactive | inactive | inactive |  |
| C=C1[C@@]23C(=O)O[C@H](C)[C@]24O[C@@]2(C(=C)[C@]5(C=CC(=O)OC5(C)C)CC[C@]32C)[C@H](O)[C@@]1(C)OC4=O | 38.2 mg/L (≈ 83.7 µM) | inactive | inactive | inactive | inactive | inactive | inactive | inactive | inactive | inactive | inactive |  |
| C=C1[C@@]23C(=O)O[C@H](C)[C@]24O[C@@]2(C(=C)[C@]5(CCC(=O)OC5(C)C)C[C@@H](O)[C@]32C)[C@H](OC(C)=O)[C@@]1(C)OC4=O |  | inactive | inactive | inactive | inactive | inactive | inactive | inactive | inactive | inactive | inactive | 50 mg/L (≈ 96.8 µM) |
| C=C1[C@@]23C(=O)O[C@H](C)[C@@]2(O)C(=O)O[C@]1(C)[C@@H](O)C1=C(C)[C@]2(CCC(=O)OC2(C)C)CC[C@@]13C | 19.5 mg/L (≈ 42.3 µM) | inactive | inactive | inactive | inactive | inactive | inactive | inactive | inactive | inactive | inactive | 100 mg/L (≈ 217 µM) |
| C=C1[C@]2(C)C(=O)[C@]3(O)[C@@H](C)OC(=O)[C@]13[C@@]1(C)CC[C@@]3(C=CC(=O)OC3(C)C)C(C)=C1[C@@H]2OC(C)=O |  | inactive | inactive | inactive | inactive | inactive | inactive | inactive | inactive | inactive | inactive |  |
| C=C1[C@@]23C(=O)O[C@H](C)[C@@]2(O)C(=O)O[C@]1(C)[C@@H](O)C1=C2COC4CC(=O)OC(C)(C)[C@@]24CC[C@@]13C (some centres undefined) | 19.1 mg/L (≈ 40.3 µM) | inactive | inactive | inactive | inactive | inactive | inactive | inactive | inactive | inactive | inactive |  |
| C=C1[C@@]23C(=O)O[C@H](C)[C@@]2(O)C(=O)O[C@]1(C)[C@@H](OC(C)=O)C1=C(C)[C@]2(CCC(=O)OC2(C)C)CC[C@@]13C |  | inactive | inactive | inactive | inactive | inactive | inactive | inactive | inactive | inactive | inactive | 50 mg/L (≈ 99.5 µM) |
| C=C1[C@@]23C(=O)O[C@H](C)[C@]24O[C@@]2(C(=C)[C@]5(C=CC(=O)OC5(C)C)C[C@@H](O)[C@]32C)[C@H](OC(C)=O)[C@@]1(C)OC4=O | 20.6 mg/L (≈ 40 µM) | inactive | inactive | inactive | inactive | inactive | inactive | inactive | inactive | inactive | inactive |  |
| O=C1O[C@H](CCCO)Cc2cccc(O)c21 |  | inactive | inactive | inactive | inactive | inactive | inactive | inactive | inactive | inactive | inactive |  |
| C[C@@H](O)CCC[C@H]1OC(=O)c2c(O)cccc2[C@@H]1O |  | inactive | inactive | inactive | inactive | inactive | inactive | inactive | inactive | inactive | inactive | 100 mg/L (≈ 376 µM) |
| C[C@@H](O)CCC[C@@H]1Cc2c(O)ccc(O)c2C(=O)O1 |  | inactive | inactive | inactive | inactive | inactive | inactive | inactive | inactive | inactive | inactive | 100 mg/L (≈ 376 µM) |
| C/C=C(\C)C(=O)O[C@H]1C[C@@H](OC(C)=O)[C@@]2(C(=O)OC)CO[C@H]3[C@@H](O)[C@@](C)([C@]45O[C@@]4(C)[C@H]4C[C@@H]5O[C@@H]5OC=C[C@@]54O)[C@H]4[C@]1(CO[C@]4(O)C(=O)OC)[C@@H]32 [AZADIRACTIN] |  |  |  |  |  |  |  |  |  |  |  | 25 mg/L (≈ 34.7 µM) |
| CC(=O)OCCC[C@@H]1Cc2cccc(O)c2C(=O)O1 |  | inactive | inactive | inactive | inactive | inactive | inactive | inactive | inactive | inactive | inactive |  |
| COc1c(O)ccc2c1C(=O)O[C@H](CCCC(C)=O)C2 |  | inactive | inactive | inactive | inactive | inactive | inactive | inactive | inactive | inactive | inactive |  |
| C[C@H](O)CCC[C@@H]1C[C@@H]2C[C@@H](O)CC(O)=C2C(=O)O1 |  | inactive | inactive | inactive | inactive | inactive | inactive | inactive | inactive | inactive | inactive | 200 mg/L (≈ 740 µM) |
| CC(=O)CCC[C@@H]1C[C@@H]2C[C@@H](O)CC(O)=C2C(=O)O1 |  | inactive | inactive | inactive | inactive | inactive | inactive | inactive | inactive | inactive | inactive | 200 mg/L (≈ 745 µM) |
| CC(=O)CCC[C@@H]1Cc2cccc(O)c2C(=O)O1 |  | inactive | inactive | inactive | inactive | inactive | inactive | inactive | inactive | inactive | inactive |  |
